Laboratory results as given in ChEMBL document CHEMBL1130218, “Potent anandamide analogs: the effect of changing the length and branching of the end pentyl chain” (J Med Chem, 1997).
Calls of active or inactive are those of the source. No cut-off for these calls is given here.

Columns and labels:
Mus musculus [1] = species on record: Mus musculus; assay: Hypothermia as measured from changes in rectal (RT) in mice; Inactive; assay type: functional, organism-based
Procedure, shortened: (§1)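 Separate group of mice; rectal temperature by thermistor probe inserted 25 mm before and 4 min after iv tail-vein injection (ethanol:emulphor:saline 1:1:18, 0.1 mL/10 g).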

Mus musculus [2] = species on record: Mus musculus; assay: Inhibition of spontaneous activity (SA) in mice; assay type: functional
Procedure, shortened: (§2)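 Measured in the same mice as tail-flick; iv tail-vein dosing in ethanol:emulphor:saline 1:1:18, 0.1 mL/10 g. Immediately after tail-flick (about 4 min post-injection) mice placed in individual photocell cages; beam interruptions over 16 beams counted for 10 min.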

Mus musculus [3] = species on record: Mus musculus; assay: Ring immobility (RI) in mice; assay type: functional
Procedure, shortened: (§3)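 Same mice as temperature test; immediately after temperature reading, mice placed on 5.5 cm ring 16 cm high and motionless time over 5 min recorded; % immobility = time/300 s × 100. iv tail-vein dosing in ethanol:emulphor:saline 1:1:18.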

Mus musculus [4] = species on record: Mus musculus; assay: Antinociception as measured from the tail - flick response (TF), in mice; assay type: functional
Cannabinoid receptor 1 [5] = target: T1, Cannabinoid receptor 1 (Mus musculus, UniProt P47746); assay: Binding affinity for Cannabinoid receptor 1 in presence of phenylmethylsulfonyl fluoride (PMSF)
Procedure, shortened: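 Radioligand binding to P2 membranes (150 µg protein) in 50 mM Tris-HCl, 1 mM EDTA, 3 mM MgCl2, 5 mg/mL BSA, with amidase inhibitor PMSF 50 µM; final ethanol ≤0.4%. 1 h at 30 °C; nonspecific binding with 1 µM CP-55,940; terminated with ice-cold buffer and rapid filtration through PEI-treated filters.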

Cannabinoid receptor 1 [6] = target: T1, Cannabinoid receptor 1; assay: Binding affinity for Cannabinoid receptor 1 in absence of phenylmethylsulfonyl fluoride (PMSF)
Procedure, shortened: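 Radioligand binding to P2 membranes (150 µg protein) in 50 mM Tris-HCl, 1 mM EDTA, 3 mM MgCl2, 5 mg/mL BSA; ethanolic stocks diluted, final ethanol ≤0.4%; no PMSF. 1 h at 30 °C; nonspecific binding with 1 µM CP-55,940; stopped with ice-cold buffer and rapid filtration through PEI-treated filters.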

Mus musculus [7] = species on record: Mus musculus; assay: Inhibition of spontaneous activity (SA) in mice; Inactive; assay type: functional, organism-based; procedure, shortened: as §2
Mus musculus [8] = species on record: Mus musculus; assay: Antinociception as measured from the tail - flick response (TF), in mice; Inactive; assay type: functional, organism-based
Mus musculus [9] = species on record: Mus musculus; assay: Ring immobility (RI) in mice; Inactive; assay type: functional, organism-based; procedure, shortened: as §3
Mus musculus [10] = species on record: Mus musculus; assay: Hypothermia as measured from changes in rectal (RT) in mice; assay type: functional; procedure, shortened: as §1

T1 sequence (P47746 whole entry): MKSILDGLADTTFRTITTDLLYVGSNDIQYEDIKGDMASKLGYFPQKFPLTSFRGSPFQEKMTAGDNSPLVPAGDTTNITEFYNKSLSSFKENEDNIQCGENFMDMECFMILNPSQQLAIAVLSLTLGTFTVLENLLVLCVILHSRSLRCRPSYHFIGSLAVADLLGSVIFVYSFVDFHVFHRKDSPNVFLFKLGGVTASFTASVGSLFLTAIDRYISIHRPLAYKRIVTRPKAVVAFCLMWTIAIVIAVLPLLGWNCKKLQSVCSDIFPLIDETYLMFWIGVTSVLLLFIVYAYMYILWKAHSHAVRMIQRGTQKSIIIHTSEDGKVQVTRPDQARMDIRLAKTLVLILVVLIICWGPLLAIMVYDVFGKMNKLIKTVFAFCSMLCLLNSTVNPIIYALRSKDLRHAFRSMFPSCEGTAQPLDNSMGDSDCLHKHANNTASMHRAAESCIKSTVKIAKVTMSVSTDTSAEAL

Row | Structure (SMILES) | ED50 (Mus musculus [1]) | ED50 (Mus musculus [2]) [mg/kg] | ED50 (Mus musculus [3]) [mg/kg] | ED50 (Mus musculus [4]) [mg/kg] | Ki (Cannabinoid receptor 1 [5]) [nM] | Ki (Cannabinoid receptor 1 [6]) [nM] | ED50 (Mus musculus [7]) | ED50 (Mus musculus [8]) | ED50 (Mus musculus [9]) | ED50 (Mus musculus [10]) [mg/kg]
1 | CCCCCCCC(C)(C)/C=C\C/C=C\C/C=C\C/C=C\CCC(C)C(=O)NCCF (centres undefined) | inactive | 20.3 | 33.3 | 12.8 | 14 | – | – | – | – | –
2 | CCCCCCCCC/C=C\C/C=C\C/C=C\C/C=C\CCCC(=O)NCCO | inactive | 7.35 | 5.13 | 14.4 | 25 | 79 | – | – | – | –
3 | CCCCCCCC/C=C\C/C=C\C/C=C\C/C=C\CCCC(=O)NCCO | – | – | – | – | 18 | 156 | inactive | inactive | – | –
4 | CCCCCC/C=C\C/C=C\C/C=C\C/C=C\CCCC(=O)NCCO | inactive | – | – | – | 24 | 3060 | inactive | inactive | inactive | –
5 | CCCCCC(C)(C)C/C=C\C/C=C\C/C=C\C/C=C\CCCC(=O)NCCO | – | 3.36 | 5.05 | 57.3 | 19 | 39 | – | – | – | 9.38
6 | CCCCCC(C)C/C=C\C/C=C\C/C=C\C/C=C\CCC(C)C(=O)NCCF (centres undefined) | – | 2.09 | 2.67 | 4.08 | 3.3 | – | – | – | – | 0.24
7 | CCCCCCC(C)/C=C\C/C=C\C/C=C\C/C=C\CCC(C)C(=O)NCCF (centres undefined) | – | 1.15 | 2.22 | 1.3 | 4.8 | – | – | – | – | 0.08
8 | CCCCCc1cc(O)c2c(c1)OC(C)(C)C1CCC(C)=C[C@@H]21 (single isomer, unassigned) [DRONABINOL] | – | 1 | 1.5 | 1.4 | – | – | – | – | – | 1.4
9 | CCCCCC(C)C/C=C\C/C=C\C/C=C\C/C=C\CCCC(=O)NCCO (centres undefined) | – | 6.22 | 5.29 | 5.48 | 11 | 51 | – | – | – | 12.2
10 | CCCCC/C=C\C/C=C\C/C=C\C/C=C\CCCC(=O)NCCO [ANANDAMIDE] | – | 17.9 | 19.1 | 6.2 | – | – | – | – | – | 26.5
11 | CCCCC/C=C\C/C=C\C/C=C\C/C=C\CCC(C)C(=O)NCCF (centres undefined) | – | 4.78 | 1.6 | 6.99 | 5.7 | 15 | – | – | – | 2.73
12 | CCCCCC(C)(C)C/C=C\C/C=C\C/C=C\C/C=C\CCC(C)C(=O)NCCF (centres undefined) | – | 3.14 | 11.4 | 4.12 | 7.7 | – | – | – | – | 76.2
13 | CCCCCCC(C)(C)/C=C\C/C=C\C/C=C\C/C=C\CCC(C)C(=O)NCCF (centres undefined) | – | 3.48 | 3.11 | 0.86 | 1 | – | – | – | – | 3.6
14 | CCCCCCCC/C=C\C/C=C\C/C=C\C/C=C\CCC(C)C(=O)NCCF (centres undefined) | inactive | 3.52 | 6.37 | 15.3 | 8.2 | – | – | – | – | –
15 | CCCCCCC/C=C\C/C=C\C/C=C\C/C=C\CCCC(=O)NCCO | inactive | 20.4 | – | – | 55 | 1780 | – | inactive | inactive | –
16 | CCCCCCC(C)(C)/C=C\C/C=C\C/C=C\C/C=C\CCCC(=O)NCCO | – | 2.17 | 1.17 | 2.16 | 7 | – | – | – | – | 7.49
17 | CCCCC(C)(C)C/C=C\C/C=C\C/C=C\C/C=C\CCCC(=O)NCCO | inactive | 44.1 | – | – | 48 | 382 | – | inactive | inactive | –
